Measurements collected from several papers.
Protocols differ between the studies behind these lines. pIC50, pKd, pKi: −log10 of the molar value.
Nectin-4: Nectin-4 (Homo sapiens, UniProt Q96NY8)
PFF0160c E182D: Dihydroorotate dehydrogenase (quinone), mitochondrial (PFF0160c, Plasmodium falciparum, UniProt Q08210, E182D)
SIGMAR1: Sigma non-opioid intracellular receptor 1 (SIGMAR1, Homo sapiens, UniProt Q99720)
PFF0160c: Dihydroorotate dehydrogenase (quinone), mitochondrial (PFF0160c, Plasmodium falciparum, UniProt Q08210)

SMILES	target	observed	mode	technique	endpoint	value
CCCC[C@@H]1NC(=O)[C@H](Cc2ccc(O)cc2)NC(=O)[C@@H]2CCCN2C(=O)[C@H](CC(=O)O)NC(=O)[C@H](C)NC(=O)[C@H](Cc2ccccc2)NC(=O)[C@@H]2CSCCC(=O)N3CN(CN(C3)C(=O)CCSC[C@@H](C(=O)N[C@@H](C)C(N)=O)NC1=O)C(=O)CCSC[C@H](NC(C)=O)C(=O)N[C@@H](CC(C)(C)C)C(=O)N1CCC[C@H]1C(=O)N[C@@H](CCC(=O)O)C(=O)N[C@H](CCCCNC(=O)CCc1cn(CCOCCOCCOCCOCCOCCC(=O)NCCCC[C@H]3NC(=O)[C@H](Cc4cccc5ccccc45)NC(=O)[C@@H]4CCCN4C(=O)CCSCCC(=O)N4CN5CN(C4)C(=O)CCSC[C@H](NC3=O)C(=O)N[C@@H](CCSC)C(=O)N[C@@H](CCCCNC(=N)N)C(=O)N[C@@H](CC(=O)O)C(=O)N[C@@H](Cc3c[nH]c4ccccc34)C(=O)N[C@@H](CO)C(=O)N[C@@H]([C@@H](C)O)C(=O)N3CCC[C@H]3C(=O)N3C[C@H](O)C[C@H]3C(=O)N[C@@H](Cc3c[nH]c4ccccc34)C(=O)N[C@H](C(N)=O)CSCCC5=O)nn1)C(=O)N1CCC[C@H]1C(=O)N[C@@H](Cc1ccc(O)cc1)C(=O)N2	Nectin-4	binding	–	SPR	pKd	8.66
Cc1cc(F)ccc1NS(=O)(=O)c1ccc(-c2ccoc2)s1	PFF0160c E182D	enzyme activity	inhibitor	absorbance	pIC50	< 5.00
COc1cc2c(cc1OC)CN(CCc1ccc(NC(=O)c3cc(OC)c(OC)cc3NC(=O)c3cnc4ccccc4c3)cc1)CC2	SIGMAR1	ligand displacement	–	radioligand	pKi	6.33
COc1nc(NCC(C)C)nc(Oc2ccc(=O)n(Cc3ccccc3)n2)n1	PFF0160c E182D	enzyme activity	inhibitor	absorbance	pIC50	5.33
CCCC[C@@H]1NC(=O)[C@H](Cc2ccc(O)cc2)NC(=O)[C@@H]2CCCN2C(=O)[C@H](CC(=O)O)NC(=O)[C@H](C)NC(=O)[C@H](Cc2ccccc2)NC(=O)[C@@H]2CSCCC(=O)N3CN(CN(C3)C(=O)CCSC[C@@H](C(=O)N[C@@H](C)C(N)=O)NC1=O)C(=O)CCSC[C@H](NC(C)=O)C(=O)N[C@@H](CC(C)(C)C)C(=O)N1CCC[C@H]1C(=O)N[C@@H](CCC(=O)O)C(=O)N[C@H](CCCCNC(=O)CCc1cn(CCOCCOCCOCCOCCOCCC(=O)N[C@H]3CSCCC(=O)N4CN5CN(C4)C(=O)CCSC[C@H](NC(=O)[C@@H](CCC(=O)O)NC(=O)[C@H](Cc4cccc6ccccc46)NC(=O)[C@@H]4CCCN4C3=O)C(=O)N[C@@H](CC(C)C)C(=O)N[C@@H](CCCCNC(=N)N)C(=O)N[C@@H](CC(=O)O)C(=O)N[C@@H](Cc3c[nH]c4ccccc34)C(=O)N[C@@H](CO)C(=O)N[C@@H]([C@@H](C)O)C(=O)N3CCC[C@H]3C(=O)N3C[C@H](O)C[C@H]3C(=O)N[C@@H](Cc3c[nH]c4ccccc34)C(=O)N[C@H](C(N)=O)CSCCC5=O)nn1)C(=O)N1CCC[C@H]1C(=O)N[C@@H](Cc1ccc(O)cc1)C(=O)N2	Nectin-4	binding	–	SPR	pKd	8.38
N[C@@H](C[C@]1(C(=O)O)C[C@H]2OC[C@@H](O)[C@@H](O)[C@H]2O1)C(=O)O	Glutamate receptor ionotropic, kainate 2 (Grik2, Rattus norvegicus, UniProt P42260, A518T/Y443F)	ligand displacement	–	radioligand	pKi	6.01
CCCC[C@@H]1NC(=O)[C@H](Cc2ccc(O)cc2)NC(=O)[C@@H]2CCCN2C(=O)[C@H](CC(=O)O)NC(=O)[C@H](C)NC(=O)[C@H](Cc2ccccc2)NC(=O)[C@@H]2CSCCC(=O)N3CN(CN(C3)C(=O)CCSC[C@@H](C(=O)N[C@@H](C)C(N)=O)NC1=O)C(=O)CCSC[C@H](NC(=O)[C@H](C)NC(C)=O)C(=O)N[C@@H]([C@@H](C)CC)C(=O)N[C@@H](CCC(=O)O)C(=O)N[C@@H](CCC(=O)O)C(=O)N[C@H](CCCCNC(=O)CCc1cn(CCOCCOCCOCCN(CCOCCOCCOCCC(=O)N[C@H]3CSCCC(=O)N4CN5CN(C4)C(=O)CCSC[C@H](NC(=O)[C@@H](CC(=O)O)NC(=O)[C@H](Cc4cccc6ccccc46)NC(=O)[C@@H]4CCCN4C3=O)C(=O)N[C@@H](CCSC)C(=O)N[C@@H](CCCCNC(=N)N)C(=O)N[C@@H](CC(=O)O)C(=O)N[C@@H](Cc3c[nH]c4ccccc34)C(=O)N[C@@H](CO)C(=O)N[C@@H]([C@@H](C)O)C(=O)N3CCC[C@H]3C(=O)N3C[C@H](O)C[C@H]3C(=O)N[C@@H](Cc3c[nH]c4ccccc34)C(=O)N[C@H](C(N)=O)CSCCC5=O)CCOCCOCCOCCn3cc(CCC(=O)NCCCC[C@H]4NC(=O)[C@H](CCC(=O)O)NC(=O)[C@H](CCC(=O)O)NC(=O)[C@H]([C@@H](C)CC)NC(=O)[C@@H](NC(=O)[C@H](C)NC(C)=O)CSCCC(=O)N5CN6CN(C5)C(=O)CCSC[C@H](NC(=O)[C@H](Cc5ccc(O)cc5)NC(=O)[C@H](CCC(N)=O)NC4=O)C(=O)N[C@@H](Cc4ccccc4)C(=O)N[C@@H](C)C(=O)N[C@@H](CC(=O)O)C(=O)N4CCC[C@H]4C(=O)N[C@@H](Cc4ccc(O)cc4)C(=O)N[C@@H](CCCC)C(=O)N[C@H](C(=O)N[C@@H](C)C(N)=O)CSCCC6=O)nn3)nn1)C(=O)N[C@@H](CCC(N)=O)C(=O)N[C@@H](Cc1ccc(O)cc1)C(=O)N2	Nectin-4	binding	–	SPR	pKd	8.17
CN(C)CCC(c1ccc(Cl)cc1)c1ccccn1 (stereo not drawn)	SIGMAR1	ligand displacement	–	radioligand	pKi	5.88
COCC(C)n1c(SCC(=O)Nc2cc(C(F)(F)F)ccc2Cl)nc2ccccc2c1=O (stereo not drawn)	PFF0160c	enzyme activity	inhibitor	absorbance	pIC50	6.20
CCCC[C@@H]1NC(=O)[C@H](Cc2ccc(O)cc2)NC(=O)[C@@H]2CCCN2C(=O)[C@H](CC(=O)O)NC(=O)[C@H](C)NC(=O)[C@H](Cc2ccccc2)NC(=O)[C@@H]2CSCCC(=O)N3CN(CN(C3)C(=O)CCSCCC(=O)N[C@@H](CC(C)(C)C)C(=O)N3CCC[C@H]3C(=O)N[C@@H](CCC(=O)O)C(=O)N[C@H](CCCCNC(=O)CCc3cn(CCOCCOCCOCCOCCOCCC(=O)N[C@H]4CSCCC(=O)N5CN6CN(C5)C(=O)CCSC[C@H](NC(=O)[C@@H](CC(=O)O)NC(=O)[C@H](Cc5cccc7ccccc57)NC(=O)[C@@H]5CCCN5C4=O)C(=O)N[C@@H](CCSC)C(=O)N[C@@H](CCCCNC(=N)N)C(=O)N[C@@H](CC(=O)O)C(=O)N[C@@H](Cc4c[nH]c5ccccc45)C(=O)N[C@@H](CO)C(=O)N[C@@H]([C@@H](C)O)C(=O)N4CCC[C@H]4C(=O)N4C[C@H](O)C[C@H]4C(=O)N[C@@H](Cc4c[nH]c5ccccc45)C(=O)N[C@H](C(N)=O)CSCCC6=O)nn3)C(=O)N3CCC[C@H]3C(=O)N[C@@H](Cc3ccc(O)cc3)C(=O)N2)C(=O)CCSCCNC1=O	Nectin-4	binding	–	SPR	pKd	9.00
CCCCOc1ccccc1C(=O)NCc1csc(-c2ccccc2)n1	PFF0160c	enzyme activity	inhibitor	absorbance	pIC50	6.38
CC(C)NC[C@@H](O)COc1cccc2ccccc12	SIGMAR1	ligand displacement	–	radioligand	pKi	6.46
Cc1cc(NC(=O)c2cc(S(=O)(=O)N3CCCCC3)ccc2C)no1	PFF0160c	enzyme activity	inhibitor	absorbance	pIC50	5.77
CN(C)CCOC(C)(c1ccccc1)c1ccccn1 (stereo not drawn)	SIGMAR1	ligand displacement	–	radioligand	pKi	< 5.00
CCCC[C@@H]1NC(=O)[C@H](Cc2ccc(O)cc2)NC(=O)[C@@H]2CCCN2C(=O)[C@H](CC(=O)O)NC(=O)[C@H](C)NC(=O)[C@H](Cc2ccccc2)NC(=O)[C@@H]2CSCCC(=O)N3CN(CN(C3)C(=O)CCSC[C@@H](C(=O)N[C@@H](CNC(=O)CCc3cn(CCOCCOCCOCCN(CCOCCOCCOCCC(=O)N[C@H]4CSCCC(=O)N5CN6CN(C5)C(=O)CCSC[C@H](NC(=O)[C@@H](CC(=O)O)NC(=O)[C@H](Cc5cccc7ccccc57)NC(=O)[C@@H]5CCCN5C4=O)C(=O)N[C@@H](CCSC)C(=O)N[C@@H](CCCCNC(=N)N)C(=O)N[C@@H](CC(=O)O)C(=O)N[C@@H](Cc4c[nH]c5ccccc45)C(=O)N[C@@H](CO)C(=O)N[C@@H]([C@@H](C)O)C(=O)N4CCC[C@H]4C(=O)N4C[C@H](O)C[C@H]4C(=O)N[C@@H](Cc4c[nH]c5ccccc45)C(=O)N[C@H](C(N)=O)CSCCC6=O)CCOCCOCCOCCn4cc(CCC(=O)NC[C@H](NC(=O)[C@@H]5CSCCC(=O)N6CN7CN(C6)C(=O)CCSC[C@H](NC(=O)[C@H](Cc6ccc(O)cc6)NC(=O)[C@@H]6CCCN6C(=O)[C@@H](C)NC(=O)[C@H](CCC(=O)O)NC(=O)[C@@H]6CCCN6C(=O)[C@H](CC(C)(C)C)NC(=O)[C@@H](NC(C)=O)CSCCC7=O)C(=O)N[C@@H](Cc6ccccc6)C(=O)N[C@@H](C)C(=O)N[C@@H](CC(=O)O)C(=O)N6CCC[C@H]6C(=O)N[C@@H](Cc6ccc(O)cc6)C(=O)N[C@@H](CCCC)C(=O)N5)C(N)=O)nn4)nn3)C(N)=O)NC1=O)C(=O)CCSC[C@H](NC(C)=O)C(=O)N[C@@H](CC(C)(C)C)C(=O)N1CCC[C@H]1C(=O)N[C@@H](CCC(=O)O)C(=O)N[C@H](C)C(=O)N1CCC[C@H]1C(=O)N[C@@H](Cc1ccc(O)cc1)C(=O)N2	Nectin-4	binding	–	SPR	pKd	8.43
